Measurements reported in ChEMBL document CHEMBL1147831, “Kinesin spindle protein (KSP) inhibitors. Part 4: Structure-based design of 5-alkylamino-3,5-diaryl-4,5-dihydropyrazoles as potent, water-soluble inhibitors of the mitotic kinesin KSP” (Bioorg Med Chem Lett, 2006).
In brackets after ≈: the same amount, converted by molar mass.

What was measured:
[1] = target: T1, Kinesin-like protein KIF11 (Homo sapiens, UniProt P52732); test: Inhibition of KSP by ATPase assay
T1 sequence (P52732 whole entry): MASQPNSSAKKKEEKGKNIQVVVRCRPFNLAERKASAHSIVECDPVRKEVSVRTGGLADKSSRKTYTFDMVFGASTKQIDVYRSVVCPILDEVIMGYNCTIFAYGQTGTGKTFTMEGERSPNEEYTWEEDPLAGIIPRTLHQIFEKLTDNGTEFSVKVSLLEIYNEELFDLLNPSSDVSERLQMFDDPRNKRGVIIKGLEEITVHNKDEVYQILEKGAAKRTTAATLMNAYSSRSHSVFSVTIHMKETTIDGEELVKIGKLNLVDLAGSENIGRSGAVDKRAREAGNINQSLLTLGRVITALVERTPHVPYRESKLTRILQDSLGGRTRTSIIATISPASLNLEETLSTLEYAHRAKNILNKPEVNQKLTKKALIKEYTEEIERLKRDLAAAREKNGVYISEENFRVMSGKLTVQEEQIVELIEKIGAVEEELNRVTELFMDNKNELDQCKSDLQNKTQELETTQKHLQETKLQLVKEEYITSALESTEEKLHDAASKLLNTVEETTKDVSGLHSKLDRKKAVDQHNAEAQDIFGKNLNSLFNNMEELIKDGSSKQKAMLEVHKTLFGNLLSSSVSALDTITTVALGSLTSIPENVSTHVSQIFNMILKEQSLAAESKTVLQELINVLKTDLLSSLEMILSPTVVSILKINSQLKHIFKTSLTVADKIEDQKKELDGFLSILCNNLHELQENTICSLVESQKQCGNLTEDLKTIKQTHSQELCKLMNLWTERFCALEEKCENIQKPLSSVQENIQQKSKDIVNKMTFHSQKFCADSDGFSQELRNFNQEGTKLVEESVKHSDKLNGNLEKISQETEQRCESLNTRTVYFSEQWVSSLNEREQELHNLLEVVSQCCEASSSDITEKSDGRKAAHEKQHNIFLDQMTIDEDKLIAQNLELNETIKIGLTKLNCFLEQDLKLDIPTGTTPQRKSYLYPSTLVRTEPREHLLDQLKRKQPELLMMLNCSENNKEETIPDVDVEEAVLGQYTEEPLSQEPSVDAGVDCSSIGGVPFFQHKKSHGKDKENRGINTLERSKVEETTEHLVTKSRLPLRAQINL

A2780 = test: Mitotic arrest in human A2780 cells; assay type: functional, cell-based
[2] = Partition coefficient, log P of the compound; assay type: physicochemical; conditions: octanol/water
[3] = Solubility in citrate at pH 6.5; assay type: physicochemical
Outline: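 Crystalline solid; solubility determined in pH 6.5 citrate buffer.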

[4] = Clearance in mongrel dog at 0.25 mg/kg, iv; assay type: ADME, organism-based, Canis lupus familiaris; design: dose 0.25 mg/kg, route intravenous; conditions: in vivo
Outline: (§1)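 Single iv dose of 0.25 mpk given to two mongrel dogs, one male and one female.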

[5] = Half life in mongrel dog at 0.25 mg/kg, iv; assay type: ADME, organism-based, Canis lupus familiaris; design: dose 0.25 mg/kg, route intravenous; conditions: in vivo; outline: as §1
[6] = Volume of distribution in mongrel dog at 0.25 mg/kg, iv; assay type: ADME, organism-based, Canis lupus familiaris; design: dose 0.25 mg/kg, route intravenous; conditions: in vivo, read-out: Vdss; outline: as §1
[7] = target: Voltage-gated inwardly rectifying potassium channel KCNH2 (Homo sapiens, UniProt Q12809); test: Inhibition of hERG expressed in HEK cells by radioligand binding assay; assay type: toxicity, cell-based, HEK293
[8] = Solubility in citrate at pH 4.0; assay type: physicochemical
Outline: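 Solubility of crystalline solid determined in citrate buffer at pH 4.0.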

[9] = Aqueous solubility at pH 10.3; assay type: physicochemical; conditions: aqueous medium
Outline: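 Solubility of crystalline material measured in water; final pH of the solution was 10.3.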

Voltage-gated inwardly rectifying potassium channel KCNH2, sequence (Q12809 whole entry): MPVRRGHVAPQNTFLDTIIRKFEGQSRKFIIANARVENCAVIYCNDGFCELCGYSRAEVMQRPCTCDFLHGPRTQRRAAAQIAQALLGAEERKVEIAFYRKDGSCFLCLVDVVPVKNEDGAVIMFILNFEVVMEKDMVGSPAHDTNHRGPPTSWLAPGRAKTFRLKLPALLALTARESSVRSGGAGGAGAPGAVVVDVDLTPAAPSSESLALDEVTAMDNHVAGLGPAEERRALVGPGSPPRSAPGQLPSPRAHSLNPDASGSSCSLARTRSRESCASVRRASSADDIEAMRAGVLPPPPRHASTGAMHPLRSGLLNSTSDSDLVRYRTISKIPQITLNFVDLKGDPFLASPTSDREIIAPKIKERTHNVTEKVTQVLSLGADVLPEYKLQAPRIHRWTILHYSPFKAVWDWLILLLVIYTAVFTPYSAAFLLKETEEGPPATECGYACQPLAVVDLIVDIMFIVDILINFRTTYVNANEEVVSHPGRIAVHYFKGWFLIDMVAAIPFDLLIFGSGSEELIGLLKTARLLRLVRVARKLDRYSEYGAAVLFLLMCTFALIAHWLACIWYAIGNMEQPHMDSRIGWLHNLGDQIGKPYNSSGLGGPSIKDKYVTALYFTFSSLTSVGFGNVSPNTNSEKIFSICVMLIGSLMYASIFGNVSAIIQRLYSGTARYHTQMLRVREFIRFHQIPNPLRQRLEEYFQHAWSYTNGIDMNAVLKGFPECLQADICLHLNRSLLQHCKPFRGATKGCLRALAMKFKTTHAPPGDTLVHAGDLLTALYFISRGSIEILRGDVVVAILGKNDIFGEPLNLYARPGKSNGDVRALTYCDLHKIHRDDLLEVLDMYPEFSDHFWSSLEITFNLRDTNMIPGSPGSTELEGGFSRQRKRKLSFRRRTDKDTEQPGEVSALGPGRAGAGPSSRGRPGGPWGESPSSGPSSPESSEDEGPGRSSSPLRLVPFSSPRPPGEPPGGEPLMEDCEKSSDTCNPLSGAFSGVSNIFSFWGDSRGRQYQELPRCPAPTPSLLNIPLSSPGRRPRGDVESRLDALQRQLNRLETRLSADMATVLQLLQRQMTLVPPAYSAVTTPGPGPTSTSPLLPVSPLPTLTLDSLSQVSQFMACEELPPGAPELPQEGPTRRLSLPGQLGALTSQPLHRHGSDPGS

| SMILES | IC50 [1] [nM] | other results |
| --- | --- | --- |
| CCNC(=O)N1N=C(c2cc(F)ccc2F)CC1(CCN)c1ccccc1 (stereo unspecified) | 390 | – |
| CC(=O)N1N=C(c2cc(F)ccc2F)C[C@H]1c1cccc(O)c1 | 24.7 | EC50 (A2780): 24.8 nM; logP [2]: 3.1; solubility [3]: 29 µg/mL (≈ 0.0917 mM); clearance [4]: 22.1 mL/min/kg; half-life [5]: 1 h; Vd [6]: 1.6 L/kg |
| CNC(=O)N1N=C(c2cc(F)ccc2F)CC1(CO)c1ccccc1 (stereo unspecified) | 903 | – |
| CNC(=O)N1N=C(c2cc(F)ccc2F)CC1(C)c1ccccc1 (stereo unspecified) | 284 | – |
| CCNC(=O)N1N=C(c2cc(F)ccc2F)CC1(CCCCNC(=O)c1cnc[nH]1)c1ccccc1 (stereo unspecified) | 686 | – |
| CCNC(=O)N1N=C(c2cc(F)ccc2F)CC1(CCCCNCc1ccccc1)c1ccccc1 (stereo unspecified) | 100 | – |
| NCCCC1(c2ccccc2)CC(c2cc(F)ccc2F)=NN1C(=O)N1CCC1 (stereo unspecified) | 55 | – |
| CCNC(=O)N1N=C(c2cc(F)ccc2F)CC1(CCCCNC(=O)c1ncc[nH]1)c1ccccc1 (stereo unspecified) | 552 | – |
| CN(C)C(=O)N1N=C(c2cc(F)ccc2F)C[C@@]1(CCCN)c1ccccc1 | 1.9 | IC50 [7]: 19300 nM; EC50 (A2780): 5.2 nM; logP [2]: 1.2; solubility [8]: > 12000 µg/mL; solubility [9]: 1700 µg/mL (≈ 4.4 mM); clearance [4]: 14.5 mL/min/kg; half-life [5]: 14.7 h; Vd [6]: 14 L/kg |
| CN(C)C(=O)N1N=C(c2cc(F)ccc2F)CC1(CCCN)c1ccccc1 (stereo unspecified) | 8 | – |
| CCNC(=O)N1N=C(c2cc(F)ccc2F)CC1(CCCCNC(=O)c1ccccn1)c1ccccc1 (stereo unspecified) | 391 | – |
| CCNC(=O)N1N=C(c2cc(F)ccc2F)CC1(CCCCN)c1ccccc1 (stereo unspecified) | 67 | – |
| CCNC(=O)N1N=C(c2cc(F)ccc2F)CC1(CCCCN1CC2C=CC1C2)c1ccccc1 (stereo unspecified) | 119 | – |
| NCCCC1(c2ccccc2)CC(c2cc(F)ccc2F)=NN1C(=O)N1CCCC1 (stereo unspecified) | 26 | – |
| CCNC(=O)N1N=C(c2cc(F)ccc2F)CC1(CCCC[N+](C)(C)[O-])c1ccccc1 (stereo unspecified) | 585 | – |
| NCCCC1(c2ccccc2)CC(c2cc(F)ccc2F)=NN1C(=O)N1CCOCC1 (stereo unspecified) | 122 | – |
| NCCCC1(c2ccccc2)CC(c2cc(F)ccc2F)=NN1C(=O)N1CCCCC1 (stereo unspecified) | 85 | – |
| CCNC(=O)N1N=C(c2cc(F)ccc2F)CC1(CCCO)c1ccccc1 (stereo unspecified) | 745 | – |
| CCNC(=O)N1N=C(c2cc(F)ccc2F)CC1(CCCCNC(=O)c1ccccc1)c1ccccc1 (stereo unspecified) | 892 | – |
| CCNC(=O)N1N=C(c2cc(F)ccc2F)CC1(CCCCN(C)C)c1ccccc1 (stereo unspecified) | 103 | – |
| CCNC(=O)N1N=C(c2cc(F)ccc2F)CC1(CCCCO)c1ccccc1 (stereo unspecified) | 697 | – |
| CCNC(=O)N1N=C(c2cc(F)ccc2F)CC1(CCO)c1ccccc1 (stereo unspecified) | 606 | – |
